Data set [1] concerns the target Serine/threonine-protein kinase PLK1 (Homo sapiens, UniProt P53350). The data set is described as follows: Inhibition of PLK1 (unknown origin) by FRET-based homogenous assay.
Data set [2] has as its target Serine/threonine-protein kinase PLK2 (Homo sapiens, UniProt Q9NYY3). Nature of the data set: Inhibition of PLK2 (unknown origin) by FRET-based homogenous assay.
Data set [3] has as its target Serine/threonine-protein kinase PLK3 (Homo sapiens, UniProt Q9H4B4). Nature of the data set: Inhibition of PLK3 (unknown origin) by FRET-based homogenous assay.
In data set [4] the target is T1, Serine/threonine-protein kinase PLK4 (Homo sapiens, UniProt O00444).
T1 sequence (O00444 whole entry): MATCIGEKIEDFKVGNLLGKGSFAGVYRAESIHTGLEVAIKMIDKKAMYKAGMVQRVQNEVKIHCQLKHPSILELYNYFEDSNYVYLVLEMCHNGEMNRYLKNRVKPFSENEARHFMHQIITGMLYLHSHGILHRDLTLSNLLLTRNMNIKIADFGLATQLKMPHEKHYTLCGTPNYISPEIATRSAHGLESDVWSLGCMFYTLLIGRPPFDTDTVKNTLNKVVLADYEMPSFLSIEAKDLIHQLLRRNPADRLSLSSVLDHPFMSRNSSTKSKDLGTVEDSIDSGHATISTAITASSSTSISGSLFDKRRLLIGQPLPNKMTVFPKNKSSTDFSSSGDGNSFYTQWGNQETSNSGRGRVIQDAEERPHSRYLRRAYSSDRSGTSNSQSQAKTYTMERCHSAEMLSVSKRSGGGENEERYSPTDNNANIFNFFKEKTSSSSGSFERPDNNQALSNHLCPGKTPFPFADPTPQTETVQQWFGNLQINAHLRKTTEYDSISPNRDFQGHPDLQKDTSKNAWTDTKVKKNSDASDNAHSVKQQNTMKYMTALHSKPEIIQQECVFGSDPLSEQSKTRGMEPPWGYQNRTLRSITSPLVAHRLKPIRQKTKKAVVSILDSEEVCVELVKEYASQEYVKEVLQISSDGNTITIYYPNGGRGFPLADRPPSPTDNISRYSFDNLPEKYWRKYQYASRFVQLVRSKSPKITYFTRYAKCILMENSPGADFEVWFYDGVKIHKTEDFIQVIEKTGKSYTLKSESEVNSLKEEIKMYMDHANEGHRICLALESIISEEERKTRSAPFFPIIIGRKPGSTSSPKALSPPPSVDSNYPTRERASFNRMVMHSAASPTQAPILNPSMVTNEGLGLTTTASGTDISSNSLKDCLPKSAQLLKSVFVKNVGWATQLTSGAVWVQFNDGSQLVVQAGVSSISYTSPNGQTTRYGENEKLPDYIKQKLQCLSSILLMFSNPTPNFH
Nature of the data set: Inhibition of GST-tagged human PLK4 (1-391 residues) phosphorylation by ELISA.

Data set [5] has as its target T2, Aurora kinase A (Homo sapiens, UniProt O14965).
T2 sequence (O14965 whole entry): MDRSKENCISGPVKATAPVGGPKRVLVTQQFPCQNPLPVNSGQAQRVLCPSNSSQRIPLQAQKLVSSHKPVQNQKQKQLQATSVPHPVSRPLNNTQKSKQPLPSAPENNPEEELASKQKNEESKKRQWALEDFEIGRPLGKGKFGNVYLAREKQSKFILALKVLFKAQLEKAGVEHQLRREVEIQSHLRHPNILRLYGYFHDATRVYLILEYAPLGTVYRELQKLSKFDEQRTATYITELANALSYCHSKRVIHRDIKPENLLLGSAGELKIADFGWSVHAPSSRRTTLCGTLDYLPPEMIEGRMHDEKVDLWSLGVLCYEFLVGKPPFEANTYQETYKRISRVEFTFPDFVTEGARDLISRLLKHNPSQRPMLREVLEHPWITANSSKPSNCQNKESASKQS
The data set is described as follows: Inhibition of Aurora A (unknown origin) by FRET-based homogenous assay.

Data set [6] deals with Cytochrome P450 2D6 (Homo sapiens, UniProt P10635). The data set is described as follows: Inhibition of CYP2D6 in supersomes (unknown origin) using AMMC as substrate after 30 mins. The class given is ADME.
Cytochrome P450 2D6, sequence (P10635 whole entry): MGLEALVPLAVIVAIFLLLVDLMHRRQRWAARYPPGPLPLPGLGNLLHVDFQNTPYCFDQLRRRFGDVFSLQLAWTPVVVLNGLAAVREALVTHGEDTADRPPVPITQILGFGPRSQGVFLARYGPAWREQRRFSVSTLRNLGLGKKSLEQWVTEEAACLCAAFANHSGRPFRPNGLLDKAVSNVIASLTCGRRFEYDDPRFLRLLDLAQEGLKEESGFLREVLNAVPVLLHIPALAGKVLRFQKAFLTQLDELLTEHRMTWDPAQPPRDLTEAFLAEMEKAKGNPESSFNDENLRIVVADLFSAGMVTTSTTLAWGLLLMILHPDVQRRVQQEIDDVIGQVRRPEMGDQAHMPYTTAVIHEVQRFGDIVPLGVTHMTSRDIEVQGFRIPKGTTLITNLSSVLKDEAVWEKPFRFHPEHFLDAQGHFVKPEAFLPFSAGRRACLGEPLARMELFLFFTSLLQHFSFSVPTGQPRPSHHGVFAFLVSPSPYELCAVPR
Data set [7] is described as follows: Permeability of the compound at pH 7.4 by PAMPA. It is filed as ADME. Particulars: read-out: permeability.
The nature of data set [8]: Cell cycle arrest in human HCT116 cells assessed as accumulation at sub-G1 phase at 1 uM after 2 days by flow cytometry. The class given is functional, cell-based. Particulars: HCT-116.
A short description of data set [9]: Cmax in SCID mouse at 25 mg/kg, ip. The note with it: in vivo. On the set-up: dose 25 mg/kg, route intraperitoneal. It is filed as ADME, organism-based. In outline:
(§1)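 Mice were dosed at 25 mg/kg by the IP or the PO route. Drug levels were measured in plasma, and Cmax (µg/mL) and AUC (µg h/mL) were derived for each route.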

Data set [10] in a line: AUC in SCID mouse at 25 mg/kg, ip. The class given is ADME, organism-based. On the set-up: dose 25 mg/kg, route intraperitoneal. The note with it: plasma. The method, boiled down: as §1
A short description of data set [11]: Cmax in SCID mouse at 25 mg/kg, po. The class given is ADME, organism-based. The arrangement: dose 25 mg/kg, route oral. The note with it: in vivo. In outline:
as §1

A short description of data set [12]: AUC in SCID mouse at 25 mg/kg, po. The class given is ADME, organism-based. The arrangement: dose 25 mg/kg, route oral. Particulars: plasma. The method, boiled down:
as §1

Data set [13] in a line: Antitumor activity against human HCT116 cells xenografted in SCID mouse assessed as tumor growth inhibition at 12.5 mg/kg, ip qd for 18 days. The class given is functional. Particulars: HCT-116, ip, 432 h, route intraperitoneal, read-out: TGI. In outline:
(§2)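 Mice bore HCT116 tumour xenografts. Arms were dosed IP at 12.5 or 25 mg/kg QD, or at 12.5 mg/kg BID. The reference arm received 5-fluorouracil IP at 15 mg/kg daily. Tumour volume was compared with a negative control group to give percent tumour growth inhibition. Body weight was monitored in all arms.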
(Xenograft models place foreign cells or tissue in a host animal.)

Data set [14] is described as follows: Antitumor activity against human HCT116 cells xenografted in SCID mouse assessed as tumor growth inhibition at 25 mg/kg, ip qd for 18 days. It is filed as functional. Particulars: HCT-116, ip, 432 h, route intraperitoneal, read-out: TGI. In outline: as §2
Data set [15] is described as follows: Antitumor activity against human HCT116 cells xenografted in SCID mouse assessed as tumor growth inhibition at 12.5 mg/kg, ip bid for 18 days. The class given is functional. The note with it: HCT-116, ip, 432 h, route intraperitoneal, read-out: TGI. The method, boiled down:
as §2

In data set [16] the test system is Mus musculus. Nature of the data set: Toxicity in SCID mouse assessed as body weight loss at 12.5 mg/kg, ip qd for 18 days. The class given is organism-based. On the set-up: dose 12.5 mg/kg, route intraperitoneal. Particulars: in vivo, 432 h. The method, boiled down: as §2
For data set [17], the system named is Mus musculus. Nature of the data set: Toxicity in SCID mouse assessed as body weight loss at 12.5 mg/kg, ip bid for 18 days. The class given is organism-based. The arrangement: dose 12.5 mg/kg, route intraperitoneal. Particulars: in vivo, 432 h. In outline: as §2
In data set [18] the test system is Mus musculus. The data set is described as follows: Toxicity in SCID mouse assessed as body weight loss at 15 mg/kg, ip qd for 5 days. It is filed as organism-based. The arrangement: dose 15 mg/kg, route intraperitoneal. Particulars: in vivo, 120 h. In outline: as §2
The subject of data set [19] is Mus musculus. Nature of the data set: Toxicity in SCID mouse assessed as mortality at 25 mg/kg, ip bid for 18 days. The note with it: in vivo, 432 h. It is filed as organism-based. The arrangement: dose 25 mg/kg, route intraperitoneal.
Data set [20] has as its system HCT-116. The data set is described as follows: Antitumor activity against human HCT116 cells xenografted in SCID mouse assessed as tumor growth inhibition administered ip qd for 18 days. The class given is functional, organism-based. In outline: as §2

Structures are written as SMILES. Activity calls are given as the source filed them. No cut-off for these calls is given here.

Serine/threonine-protein kinase PLK1, sequence (P53350 whole entry): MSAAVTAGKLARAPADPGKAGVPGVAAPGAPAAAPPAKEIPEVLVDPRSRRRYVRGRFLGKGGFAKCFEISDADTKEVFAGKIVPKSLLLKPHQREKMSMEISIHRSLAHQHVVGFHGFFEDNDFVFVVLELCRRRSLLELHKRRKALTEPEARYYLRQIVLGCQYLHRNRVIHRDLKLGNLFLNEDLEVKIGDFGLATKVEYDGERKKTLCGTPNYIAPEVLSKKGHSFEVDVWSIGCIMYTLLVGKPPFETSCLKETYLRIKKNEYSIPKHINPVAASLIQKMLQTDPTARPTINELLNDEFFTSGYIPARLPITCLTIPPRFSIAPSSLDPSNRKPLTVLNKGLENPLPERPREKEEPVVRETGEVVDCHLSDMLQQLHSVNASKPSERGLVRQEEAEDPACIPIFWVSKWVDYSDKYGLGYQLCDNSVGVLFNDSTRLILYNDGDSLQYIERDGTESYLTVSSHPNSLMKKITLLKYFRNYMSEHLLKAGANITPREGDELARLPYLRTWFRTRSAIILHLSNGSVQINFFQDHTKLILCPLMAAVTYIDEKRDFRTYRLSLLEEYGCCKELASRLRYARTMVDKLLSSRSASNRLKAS
Serine/threonine-protein kinase PLK3, sequence (Q9H4B4 whole entry): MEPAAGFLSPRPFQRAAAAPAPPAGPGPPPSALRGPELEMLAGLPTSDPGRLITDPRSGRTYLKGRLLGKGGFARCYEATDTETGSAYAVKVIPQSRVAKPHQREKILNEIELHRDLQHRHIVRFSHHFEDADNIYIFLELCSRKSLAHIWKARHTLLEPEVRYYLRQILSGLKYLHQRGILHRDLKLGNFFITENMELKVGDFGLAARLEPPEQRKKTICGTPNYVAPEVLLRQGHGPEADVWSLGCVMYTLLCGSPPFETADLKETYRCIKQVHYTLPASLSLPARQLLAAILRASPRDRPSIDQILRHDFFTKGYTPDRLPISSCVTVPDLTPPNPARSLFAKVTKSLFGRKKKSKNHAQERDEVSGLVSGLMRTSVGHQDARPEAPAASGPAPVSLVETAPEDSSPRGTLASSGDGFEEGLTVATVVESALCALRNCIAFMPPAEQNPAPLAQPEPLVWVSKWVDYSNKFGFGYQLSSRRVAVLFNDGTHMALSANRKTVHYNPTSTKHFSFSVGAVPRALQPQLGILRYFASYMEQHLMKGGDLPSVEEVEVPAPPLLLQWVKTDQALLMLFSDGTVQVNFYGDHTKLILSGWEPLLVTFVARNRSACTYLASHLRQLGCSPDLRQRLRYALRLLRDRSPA
Serine/threonine-protein kinase PLK2, sequence (Q9NYY3 whole entry): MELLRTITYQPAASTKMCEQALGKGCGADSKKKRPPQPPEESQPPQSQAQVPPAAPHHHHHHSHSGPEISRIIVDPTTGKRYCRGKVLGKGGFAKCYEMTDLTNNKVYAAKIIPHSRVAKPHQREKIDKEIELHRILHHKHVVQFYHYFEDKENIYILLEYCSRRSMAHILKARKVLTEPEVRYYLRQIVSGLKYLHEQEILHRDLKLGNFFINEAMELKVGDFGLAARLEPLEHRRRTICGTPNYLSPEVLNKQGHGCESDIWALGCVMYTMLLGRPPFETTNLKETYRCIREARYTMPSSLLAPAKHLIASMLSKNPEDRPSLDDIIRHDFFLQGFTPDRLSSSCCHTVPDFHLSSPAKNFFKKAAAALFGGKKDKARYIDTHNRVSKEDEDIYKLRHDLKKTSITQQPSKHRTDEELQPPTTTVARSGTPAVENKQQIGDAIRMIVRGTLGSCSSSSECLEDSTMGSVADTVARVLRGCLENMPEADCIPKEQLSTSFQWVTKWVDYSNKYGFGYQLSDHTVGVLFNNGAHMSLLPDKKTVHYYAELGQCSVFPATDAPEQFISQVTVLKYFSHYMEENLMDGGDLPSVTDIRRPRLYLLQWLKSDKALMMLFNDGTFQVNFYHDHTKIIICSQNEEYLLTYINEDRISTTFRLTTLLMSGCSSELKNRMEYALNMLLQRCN

In general, IC50 refers to the concentration needed to halve the response being measured. Low readings indicate inhibition by little substance, high ones a need for much substance. For the compound `NS(=O)(=O)c1cccc(-c2n[nH]c3ccc(NC(=O)C(c4ccsc4)N4CCCC4)cc23)c1` (racemic), the IC50 in [1] is greater than 50 µM; in data set [2], 10 µM; in data set [3], greater than 50 µM; in data set [4] it was 0.089 µM; in [5] it was 0.9 µM; in [6], 10 µM. The Papp in [7] stood at 4.2 ×10⁻⁶ cm/s. In addition, the result in [8] was Active.
A word on the Cmax: it is the peak of the concentration-time curve. By AUC is commonly meant the area under the concentration-time curve, a measure of exposure. On to `CCc1ccccc1C(C(=O)Nc1ccc2[nH]nc(-c3cccc(S(N)(=O)=O)c3)c2c1)N(C)C` (racemic), for which the IC50 is greater than 50 µM in data set [1], 0.083 µM in data set [4], 0.4 µM in data set [5] and 5 µM in [6]. In [7], the Papp turned out to be 19 ×10⁻⁶ cm/s. The result in data set [8] was Active. Moreover, the Cmax in data set [9] was found to be 4800 ng/mL; in [11], 130 ng/mL. The AUC in [10] was determined as 3000 ng·h/mL; in data set [12], 140 ng·h/mL. Further, the inhibition in vivo at 12.5 mg/kg in data set [13] was 10%; in [15], 46%. Further, in [14], the inhibition in vivo at 25 mg/kg came out at 66%. For the same compound, the Activity entry in data set [16] is recorded as “Non-toxic”; in data set [17], “Non-toxic”; in [18], “Non-toxic”; in [19], “Toxic”. Moreover, in [20], the TGI result was “Dose-dependent effect”.

Source of the values: ChEMBL document CHEMBL3352261, “Discovery of inhibitors of the mitotic kinase TTK based on N-(3-(3-sulfamoylphenyl)-1H-indazol-5-yl)-acetamides and carboxamides” (Bioorg Med Chem, 2014).
